What was measured:
Format in all cases: functional
HCT-116 = test: Cytotoxicity against human HCT116 cells assessed as cell viability at 10 uM after 72 hrs by MTS assay in presence of 10% fetal calf serum relative to control; details: HCT-116, 72 h, read-out: Activity
MCF7 = test: Cytotoxicity against human MCF7 cells assessed as cell viability at 10 uM after 72 hrs by MTS assay in presence of 10% fetal calf serum relative to control; details: MCF7, 72 h, read-out: Activity
How it was run: (§1)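 Cells were grown in RPMI with L-glutamine, 10% FCS, penicillin/streptomycin and fungizone at 37 °C under 5% CO2. Wells were seeded with 1900 cells for MCF-7 or 1300 cells for MDA-MB-231. After 24 h, compound was added from a 10 mM DMSO stock (final DMSO 1%) for 72 h, with DMSO-only controls. Viable cells were read by MTS at 490 nm and expressed as % of untreated. Mean ± SEM, N = 3.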

MDA-MB-231 = test: Cytotoxicity against human MDA-MB-231 cells assessed as cell viability at 10 uM after 72 hrs by MTS assay in presence of 10% fetal calf serum relative to control; details: MDA-MB-231, 72 h, read-out: Activity; how it was run: as §1
[1] = Cytotoxicity against human MDA435 cells assessed as cell viability at 10 uM after 72 hrs by MTS assay in presence of 10% fetal calf serum relative to control; details: MDA-MB-435, 72 h, read-out: Activity
[2] = Cytotoxicity against human MiaPaCa cells assessed as cell viability at 10 uM after 72 hrs by MTS assay in presence of 10% fetal calf serum relative to control; details: MIA PaCa-2, 72 h, read-out: Activity
HepG2 = test: Cytotoxicity against human HepG2 cells assessed as cell viability at 10 uM after 72 hrs by MTS assay in presence of 10% fetal calf serum relative to control; details: HepG2, 72 h, read-out: Activity
PC-3 = test: Cytotoxicity against human PC3 cells assessed as cell viability at 10 uM after 72 hrs by MTS assay in presence of 10% fetal calf serum relative to control; details: PC-3, 72 h, read-out: Activity
LNCaP = test: Cytotoxicity against human LNCAP cells assessed as cell viability at 10 uM after 72 hrs by MTS assay in presence of 10% fetal calf serum relative to control; details: read-out: Activity

| SMILES | viability at 10 µM (HCT-116) [%] | viability at 10 µM (MCF7) [%] | viability at 10 µM (MDA-MB-231) [%] | viability at 10 µM [1] [%] | viability at 10 µM [2] [%] | viability at 10 µM (HepG2) [%] | viability at 10 µM (PC-3) [%] | viability at 10 µM (LNCaP) [%] |
| --- | --- | --- | --- | --- | --- | --- | --- | --- |
| O=C1S/C(=C\c2ccc([N+](=O)[O-])cc2)C(=O)N1Cc1ccccc1 | 93.9 | 80.2 | 64.6 | 86 | 84.9 | 79.4 | 72.3 | 77.9 |
| COc1cc(/C=C2\SC(=O)N(Cc3ccccc3)C2=O)cc(OC)c1OC | 55.9 | 74.7 | 51.5 | 78.8 | 69.8 | 63.8 | 67.9 | 76.2 |
| Cc1c(C)c2c(c(C)c1OC(=O)OC(C)(C)C)CCC(C)(/C=C1\SC(=O)N(Cc3ccccc3)C1=O)O2 (racemic) | 90.5 | 76.5 | 75.4 | 67.6 | 75.3 | 76.3 | 82.4 | 96.2 |
| CCOC(=O)C1(C)CCc2c(C)c(/C=C3\SC(=O)N(Cc4ccccc4)C3=O)c(C)c(C)c2O1 (racemic) | 88 | 97.2 | 68.8 | 81.4 | 86 | 69.2 | 98.3 | 87.5 |
| O=C(O)c1ccccc1-c1ccc(CN2C(=O)S/C(=C\c3ccc(O)cc3)C2=O)cc1 | 97.6 | 99.6 | 94.9 | 100 | 99.3 | 89.8 | 95.6 | 90.1 |
| COc1ccc(/C=C2\SC(=O)N(Cc3ccccc3)C2=O)cc1 | 82.1 | 100 | 89.5 | 92.7 | 99.3 | 87.9 | 91.4 | 100 |
| O=C1S/C(=C\c2ccc(Cl)cc2)C(=O)N1Cc1ccccc1 | 84 | 100 | 73 | 88.8 | 88.3 | 79.3 | 95.5 | 85.5 |
| O=C1S/C(=C\c2ccccc2)C(=O)N1Cc1ccccc1 | 85.4 | 95.6 | 81.6 | 89.9 | 88.8 | 85 | 82.4 | 90.8 |
| Cc1c(C)c2c(c(C)c1O)CCC(C)(/C=C1\SC(=O)N(Cc3ccccc3)C1=O)O2 (racemic) | 81 | 94.2 | 88 | 75.7 | 80.7 | 71.5 | 83.4 | 84.6 |
| CC(C)(C)OC(=O)c1ccccc1-c1ccc(CN2C(=O)S/C(=C\c3ccc(O)cc3)C2=O)cc1 | 61.6 | 80.3 | 51.9 | 66.8 | 59.9 | 22.8 | 49.9 | 32.4 |
| Cc1c(C)c2c(c(C)c1O)CCC(C)(COc1ccc(/C=C3\SC(=O)N(Cc4ccccc4)C3=O)cc1)O2 (racemic) | 43 | 85.3 | 76.4 | 88.7 | 100 | 63.2 | 100 | 85.7 |
